Active and inactive are the calls of the source. No cut-off for these calls is given here.
Key:
[1] = test system: COS; assay: Selectivity index, ratio of Ki for human CB2 receptor to Ki for human CB1 receptor expressed in african green monkey COS cells; type: cell-based
Summary of the method: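 Ki at COS-expressed human CB1 and CB2 each from [3H]CP-55,940 displacement (0.14 nM for CB1), IC50 converted via Cheng-Prusoff, mean of 3 experiments; index taken as ratio of the two Ki values.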

[2] = molecular target: T1, Cannabinoid receptor 1 (Homo sapiens, UniProt P21554); assay: Displacement of [3H]CP-55940 form human CB1 receptor expressed in HEK cells at 10 uM; type: cell-based; details: HEK293
[3] = molecular target: T2, Cannabinoid receptor 2 (Homo sapiens, UniProt P34972); assay: Binding affinity to human recombinant CB2 receptor expressed in african green monkey COS cells by radioligand binding assay; type: cell-based
[4] = molecular target: T2, Cannabinoid receptor 2; assay: Displacement of [3H]CP-55940 form human CB2 receptor expressed in HEK cells at 10 uM; type: cell-based; details: HEK293
[5] = molecular target: T1, Cannabinoid receptor 1; assay: Binding affinity to human recombinant CB1 receptor expressed in african green monkey COS cells by radioligand binding assay; type: cell-based
[6] = molecular target: T3, Cannabinoid receptor 1 (Rattus norvegicus, UniProt P20272); assay: Binding affinity to CB1 receptor in rat spleen membrane; type: cell membranes
[7] = molecular target: T4, Cannabinoid receptor 2 (Rattus norvegicus, UniProt Q9QZN9); assay: Binding affinity to CB2 receptor in rat brain membrane; type: cell membranes
T4 sequence (Q9QZN9 whole entry): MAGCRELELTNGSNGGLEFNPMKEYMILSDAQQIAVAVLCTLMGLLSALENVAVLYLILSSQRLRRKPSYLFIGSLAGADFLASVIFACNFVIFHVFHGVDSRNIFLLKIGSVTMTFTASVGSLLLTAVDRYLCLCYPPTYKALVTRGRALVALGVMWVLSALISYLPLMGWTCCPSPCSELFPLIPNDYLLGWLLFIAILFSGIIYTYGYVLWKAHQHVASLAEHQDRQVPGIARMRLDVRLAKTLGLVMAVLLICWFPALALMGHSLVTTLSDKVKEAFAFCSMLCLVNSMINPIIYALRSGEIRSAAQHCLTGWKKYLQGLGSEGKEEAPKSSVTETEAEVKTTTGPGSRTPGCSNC

[8] = molecular target: T3, Cannabinoid receptor 1; assay: Binding affinity to CB1 receptor in rat brain membrane; type: cell membranes
[9] = molecular target: T4, Cannabinoid receptor 2; assay: Binding affinity to CB2 receptor in rat spleen membrane; type: cell membranes
[10] = test system: Mus musculus; assay: Antinociceptive activity against formalin-induced paw pain in mouse at 1 mg/kg, ip pretreated 15 mins before formalin challenge assessed after 30 to 45 mins in presence of CB1 receptor-antagonist rimonabant; type: functional, organism-based; parameters: dose 1 mg/kg
Summary of the method: (§1)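 Formalin (1.25% in saline, 30 µL) injected into dorsal hind paw; mice randomised, n = 8-10 per group, one treatment each. Test drug given ip in 10% DMSO/saline 15 min pre-formalin; rimonabant or AM630 (1 mg/kg ip) given 5 min before test drug. Lifting, licking, shaking, flinching timed per 5 min over 60 min; one-way ANOVA with Bonferroni.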

[11] = test system: Mus musculus; assay: Antinociceptive activity against formalin-induced paw pain in mouse at 1 mg/kg, ip pretreated 15 mins before formalin challenge assessed after 30 to 45 mins; type: functional, organism-based; parameters: dose 1 mg/kg; summary of the method: as §1
[12] = test system: Mus musculus; assay: Antinociceptive activity against formalin-induced paw pain in mouse at 1 mg/kg, ip pretreated 15 mins before formalin challenge assessed after 30 to 45 mins in presence of CB2 receptor-antagonist AM630; type: functional, organism-based; parameters: dose 1 mg/kg; summary of the method: as §1

T3 sequence (P20272 whole entry): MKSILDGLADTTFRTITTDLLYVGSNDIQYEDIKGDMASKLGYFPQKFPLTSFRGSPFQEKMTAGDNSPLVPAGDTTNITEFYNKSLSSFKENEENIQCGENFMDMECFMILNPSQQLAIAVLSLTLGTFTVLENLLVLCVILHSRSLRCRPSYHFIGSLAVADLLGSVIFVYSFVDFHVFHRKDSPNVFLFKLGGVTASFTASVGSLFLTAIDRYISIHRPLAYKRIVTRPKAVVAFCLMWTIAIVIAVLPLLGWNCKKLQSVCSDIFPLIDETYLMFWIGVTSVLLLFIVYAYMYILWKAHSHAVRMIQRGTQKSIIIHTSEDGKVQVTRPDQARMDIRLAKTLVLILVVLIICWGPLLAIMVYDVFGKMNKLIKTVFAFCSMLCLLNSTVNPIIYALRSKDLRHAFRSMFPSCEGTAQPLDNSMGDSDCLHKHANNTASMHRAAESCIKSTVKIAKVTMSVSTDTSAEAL
T2 sequence (P34972 whole entry): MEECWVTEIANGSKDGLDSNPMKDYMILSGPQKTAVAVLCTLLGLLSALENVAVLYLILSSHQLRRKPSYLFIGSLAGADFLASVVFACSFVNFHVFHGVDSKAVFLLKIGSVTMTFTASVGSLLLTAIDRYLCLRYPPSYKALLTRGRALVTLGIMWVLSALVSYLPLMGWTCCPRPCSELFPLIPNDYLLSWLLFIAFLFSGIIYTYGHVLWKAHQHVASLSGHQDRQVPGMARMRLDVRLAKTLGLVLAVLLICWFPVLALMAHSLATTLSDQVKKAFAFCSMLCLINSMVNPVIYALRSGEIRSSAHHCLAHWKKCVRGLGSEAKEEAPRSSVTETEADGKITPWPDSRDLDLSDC
T1 sequence (P21554 whole entry): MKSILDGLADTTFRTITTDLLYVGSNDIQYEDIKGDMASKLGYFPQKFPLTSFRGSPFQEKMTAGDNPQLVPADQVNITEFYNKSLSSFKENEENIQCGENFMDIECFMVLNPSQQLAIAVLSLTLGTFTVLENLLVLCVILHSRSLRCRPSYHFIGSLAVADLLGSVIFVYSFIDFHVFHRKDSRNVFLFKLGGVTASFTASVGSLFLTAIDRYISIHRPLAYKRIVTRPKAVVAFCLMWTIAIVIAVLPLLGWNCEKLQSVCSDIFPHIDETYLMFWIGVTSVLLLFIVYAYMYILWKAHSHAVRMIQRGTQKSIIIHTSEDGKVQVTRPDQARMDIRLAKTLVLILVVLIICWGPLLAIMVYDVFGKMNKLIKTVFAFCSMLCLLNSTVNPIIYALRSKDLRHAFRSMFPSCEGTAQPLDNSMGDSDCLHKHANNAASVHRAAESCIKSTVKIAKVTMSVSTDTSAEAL

| SMILES | Ratio Ki [1] | Activity [2] | Ki ([3]; read-out: Ki) | Activity [4] | Ki ([5]; read-out: Ki) | IC50 [6] | IC50 [7] | IC50 [8] | Ki ([3]; cos) | Ki ([3]; read-out: pKi (converted)) | IC50 [9] | Ki ([5]; cos) | Ki ([5]; read-out: pKi (converted)) | Activity [10] | Activity [11] | Activity [12] |
| --- | --- | --- | --- | --- | --- | --- | --- | --- | --- | --- | --- | --- | --- | --- | --- | --- |
| CCCCOc1cc(O)cc(OCCCCCCCCCCC(=O)NC2CC2)c1 | 2300 nM | > 50% | 120 nM | > 50% | 280 nM |  |  |  |  |  |  |  |  |  |  |  |
| CCCCCc1cc(O)cc(OCCCCCCCCCCC(=O)NC2CC2)c1 | 400 nM |  |  |  |  |  |  |  |  |  |  |  |  |  |  |  |
| CCCCCCCOc1cc(O)cc(OCCCCCCCCCCC(=O)NC2CC2)c1 | 10600 nM | > 50% | 210 nM | > 50% | 2220 nM |  |  |  |  |  |  |  |  |  |  |  |
| CCCCCCCOc1cc(O)cc(OCCCCCCCCCCC(=O)NCCO)c1 | 1300 nM | > 50% | 2420 nM | > 50% | 3070 nM |  |  |  |  |  |  |  |  |  |  |  |
| CCCCCCC(C)(C)c1cc(O)cc(OCCCCCCCCCCCC(=O)NCCO)c1 | 10300 nM | > 50% | 80 nM | > 50% | 820 nM |  |  |  |  |  |  |  |  |  |  |  |
| CCCCCCC(C)(C)c1cc(O)cc(OCCCCCCCCCCCC(=O)NC2CC2)c1 | 8500 nM | > 50% | 20 nM | > 50% | 170 nM |  |  |  |  |  |  |  |  |  |  |  |
| CC(C)CCOc1cc(O)cc(OCCCCCCCCCCC(=O)NC2CC2)c1 | 1700 nM | > 50% | 130 nM | > 50% | 220 nM |  |  |  |  |  |  |  |  |  |  |  |
| CCCCCCC(C)(C)c1cc(O)cc(OCCCCCCCCCCC(=O)NC2CC2)c1 | 2700 nM | > 50% | 7.9 nM | > 50% | 21 nM |  |  |  |  |  |  |  |  |  |  |  |
| CC(C)CCOc1cc(O)cc(OCCCCCCCCCCC(=O)NCCO)c1 | 5100 nM | > 50% | 570 nM | > 50% | 2880 nM |  |  |  |  |  |  |  |  |  |  |  |
| CCCCOc1cc(O)cc(OCCCCCCCCCCC(=O)NCCO)c1 | 1500 nM | > 50% | 1620 nM | > 50% | 2410 nM |  |  |  |  |  |  |  |  |  |  |  |
| CCCCCCC(C)(C)c1cc(O)cc(OCCCCCCCCCCC(=O)NCC2CC2)c1 | 28600 nM | > 50% | 35 nM | > 50% | 1000 nM |  |  |  |  |  |  |  |  |  |  |  |
| CC(C)CCOc1cc(O)cc(OCCCCCCCCCCC(=O)NCC2CC2)c1 | 11500 nM | > 50% | 200 nM | > 50% | 2300 nM |  |  |  |  |  |  |  |  |  |  |  |
| CCCCCCC(C)(C)c1cc(O)cc(OCCCCCCCCCCC(=O)NCc2ccc(O)c(OC)c2)c1 | 5500 nM | > 50% | 510 nM | > 50% | 2820 nM |  |  |  |  |  |  |  |  |  |  |  |
| O=C(CCCCCCCCCCOc1cc(O)cc(O)c1)NCC1CC1 |  | > 50% |  | > 50% |  | > 10000 nM | > 10000 nM | > 10000 nM | Not Active | 10000 nM | > 10000 nM | Not Active | 10000 nM |  |  |  |
| CCCCCCC(C)(C)c1cc(O)cc(OCCCCCCCC(=O)NCCO)c1 | 400 nM | > 50% | 160 nM | > 50% | 56 nM |  |  |  |  |  |  |  |  |  |  |  |
| CCCCCCC(C)(C)c1cc(O)cc(OCCCCCCCCCCC(=O)NCCc2ccc(O)c(O)c2)c1 | 700 nM | > 50% | 5000 nM | > 50% | 3400 nM |  |  |  |  |  |  |  |  |  |  |  |
| CCCCCCC(C)(C)c1cc(O)cc(OCCCCCCCCCCCC(=O)NCC2CC2)c1 | 9000 nM | > 50% | 600 nM | > 50% | 5400 nM |  |  |  |  |  |  |  |  |  |  |  |
| CCCCCCC(C)(C)c1cc(O)cc(OCCCCCCCC(=O)NCC2CC2)c1 | 2900 nM | > 50% | 34 nM | > 50% | 100 nM |  |  |  |  |  |  |  |  |  |  |  |
| O=C(CCCCCCCCCCOc1cc(O)cc(O)c1)NCCO |  | > 50% |  | > 50% |  | > 10000 nM | > 10000 nM | > 10000 nM | Not Active | 10000 nM | > 10000 nM | Not Active | 10000 nM |  |  |  |
| O=C(CCCCCCCCCCOc1cc(O)cc(O)c1)NC1CC1 |  | > 50% |  | > 50% |  | > 10000 nM | > 10000 nM | > 10000 nM | Not Active | 10000 nM | > 10000 nM | Not Active | 10000 nM |  |  |  |
| CCCCCCC(C)(C)c1cc(O)cc(OCCCCCCCCCCC(=O)NCCO)c1 | 10300 nM | > 50% | 30 nM | > 50% | 310 nM |  |  |  |  |  |  |  |  |  |  |  |
| CCCCCCC(C)(C)c1cc(O)cc(OCCCCCCCC(=O)NC2CC2)c1 | 700 nM | > 50% | 7.9 nM | > 50% | 5.6 nM |  |  |  |  |  |  |  |  | inactive | Active | inactive |

From ChEMBL document CHEMBL1153817, “New resorcinol-anandamide "hybrids" as potent cannabinoid receptor ligands endowed with antinociceptive activity in vivo” (J Med Chem, 2009)
